Hits are enriched below; roughly 3.5% of the tested compounds scored in any of these assays.
RGS4 pot = RGS4 potentiation or activation; HEK293 M3R/inducible RGS4, carbachol calcium flux Fluo4; hits give low values; hit rate 0.92% among 310,000; B-score at 10 µM;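 active means B-score of the integrated calcium signal more than 4 SD below the library mean, with starting fluorescence not abnormally high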;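 further: negative B-score means reduced calcium response which marks RGS4 activation or potentiation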
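System – HEK293 FlpIn-TREx cells, stable M3R, doxycycline-inducible RGS4 · Reagent – ECmax carbachol challenge · Times – compound preincubation 20 min at room temperature before agonist · Technique – Fluo4 fluorescence kinetic imaging of calcium · Measure – B score of integrated Fluo4 ratio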
MrgX1 antag = antagonists of human MrgX1 receptor; MRGX1-HEK293 calcium flux, Fluo-4, BAM8-22 antagonism; hits give low values; B-score at 10 µM; hit rate 1.3% among 310,000; AID 588676;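 active means calcium-response B-score plate-corrected more than 3 library SD below zero, starting fluorescence within 5 deviations, no agonist response on first addition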;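 further: peak minus trough fluorescence over baseline after final BAM8-22 challenge near maximal dose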
Target sequence (Q96LB2 whole entry, looked up): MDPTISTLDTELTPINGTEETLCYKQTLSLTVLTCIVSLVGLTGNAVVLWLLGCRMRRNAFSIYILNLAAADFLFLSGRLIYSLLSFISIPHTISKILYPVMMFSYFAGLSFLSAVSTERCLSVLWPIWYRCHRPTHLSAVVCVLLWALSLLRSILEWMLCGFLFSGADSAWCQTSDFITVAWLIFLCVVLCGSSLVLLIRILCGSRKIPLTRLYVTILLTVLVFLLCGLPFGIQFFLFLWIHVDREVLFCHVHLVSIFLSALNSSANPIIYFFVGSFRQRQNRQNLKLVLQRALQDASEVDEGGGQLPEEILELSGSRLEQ
MrgX1 agonist = activates human MrgX1 receptor signaling | MrgX1-HEK293 cells, Fluo-4 calcium fluorescence, agonist mode; hits give high values | B-score at 10 µM | hit rate 0.44% among 310,000;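 active means calcium response B-score plate-corrected fluorescence ratio at least 3 library SD, with starting fluorescence B-score inside 5 SD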
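System – MrgX1-expressing HEK293 cells · Incubation – cells plated overnight, dye loaded 0.5 h 37 °C, 0.5 h room temperature · Technique – kinetic Fluo-4 NW fluorescence of intracellular calcium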
MrgX1 PAM = human MrgX1 positive allosteric modulation, primary screen. Q96LB2. B-score at 10 µM. MrgX1-HEK293, Fluo-4 calcium flux, FDSS; hits give high values. hit rate 0.63% among 310,000;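 active means plate-corrected calcium response at least 3 library SD above typical, normal starting fluorescence, not activating the receptor alone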;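 further: compound read alongside a low EC10 to EC30 dose of BAM8-22 agonist; peak minus trough fluorescence over baseline measured at the second addition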
RGS4 inh = inhibitors of human RGS4; B-score at 10 µM; AID 463165; hit rate 0.45% among 310,000; HEK293 M3R/RGS4 inducible, Fluo-4 calcium flux; hits give high values; triggered by carbachol at its EC20;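 active means B-score, a plate-corrected calcium signal, over three deviations above library mean, with baseline fluorescence within five deviations of library mean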;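 further: RGS4 expression induced by doxycycline in cells with stable M3 receptor; B-score is computed from the integrated fluorescence ratio over baseline after carbachol; higher B-score means a larger calcium signal and so more RGS4 inhibition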
Target sequence (P49798 whole entry, looked up): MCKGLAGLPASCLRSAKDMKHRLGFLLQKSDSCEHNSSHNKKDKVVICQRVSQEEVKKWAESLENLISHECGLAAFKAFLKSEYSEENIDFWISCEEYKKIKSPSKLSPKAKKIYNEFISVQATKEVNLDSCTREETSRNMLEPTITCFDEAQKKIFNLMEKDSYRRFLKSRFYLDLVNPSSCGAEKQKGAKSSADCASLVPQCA
* hit, by the source's call; i = inactive.

SMILES	RGS4 pot	MrgX1 antag	MrgX1 agonist	MrgX1 PAM	RGS4 inh
O=C(Cc1c(F)c(F)c(F)c(F)c1F)Nc1nc(-c2ccccc2)cs1	-7.07*	i	i	i	i
Cc1cc(OCC(=O)N2CCN(c3ccccn3)CC2)cc(C)c1Br	i	i	i	i	i
CCN(CC)c1ccc(C(=O)N/N=C(\C)c2ccc(O)cc2)cc1	i	i	i	i	i
COC(=O)c1cccc(-c2ccc(/C=N/N3C(=O)C4C5C=CC(C6CC56)C4C3=O)o2)c1 (stereo not drawn)	-9.9*	i	i	i	i
Cn1c(-c2cccc([N+](=O)[O-])c2)cnc1NCc1ccc(C#N)cc1	i	i	i	i	i
Cc1nc(N2CCOCC2)nc(OCCN2CCOCC2)c1[N+](=O)[O-]	i	-5.25*	i	i	i
O=C(Cc1cccs1)Nc1nnc(SCc2ccc(C(F)(F)F)cc2)s1	i	-9.08*	i	i	i
CN1CCN(CC#CCn2c3ccccc3c3ccccc32)CC1	-7.07*	i	i	i	i
COc1ccccc1NC(=O)CSCc1nc2ccccc2[nH]1	i	i	i	i	i
CCOc1cc(-c2nnc(NC(=O)c3ccco3)o2)cc(OCC)c1OCC	i	-4.87*	i	i	i
N#C/C(=C\c1c(N2CCN(Cc3ccccc3)CC2)nc2ccccn2c1=O)S(=O)(=O)c1ccccc1	i	i	i	i	i
COc1ccc(Cl)cc1NC(=O)CN(C)C(=O)c1ccc(N2CCCCC2)c([N+](=O)[O-])c1	i	i	i	i	i
Cc1ccc(OCc2cc(C(=O)NC3CCc4ccccc43)no2)cn1 (stereo not drawn)	i	-4.72*	i	i	i
O=C(c1ccnc(Cl)c1)N1CCCC(N2CCN(c3ccccc3F)CC2)C1 (stereo not drawn)	i	i	i	i	i
COc1ccc(OC)c(NC(=O)NC2CCCCCCC2)c1	i	i	i	i	i
O=C(NCC(c1cccs1)N1CCOCC1)c1cc([N+](=O)[O-])cc([N+](=O)[O-])c1 (stereo not drawn)	i	i	i	i	i
COc1ccc(/C=C\C(=O)Oc2cccc(/C=N/NC(=O)Cc3ccc(OC)c(OC)c3)c2)cc1	i	-5.48*	i	i	i
O=C(NCC1(O)CCCCC1)C1CCC(=O)N(Cc2cccc(C(F)(F)F)c2)C1 (stereo not drawn)	i	i	i	i	i
Nc1nc(NCCCN2CCOCC2)nc(NCc2ccccc2)c1[N+](=O)[O-]	i	i	i	i	i
Cc1[nH]c(=O)c(C(=O)/C=C/c2ccccc2F)c2c1CCCC2	i	i	i	i	i
O=C(Nc1nnc(-c2ccc(F)cc2)o1)c1cccc([N+](=O)[O-])c1	i	i	58.1*	i	i
Cc1nn2c(COc3ccc(NC(=O)c4ccccc4Cl)cc3)nnc2c2ccccc12	i	i	i	i	i
O=S(=O)(Nc1ccccc1)c1ccc(Oc2ncc(C(F)(F)F)cc2Cl)cc1	i	i	i	i	i
CCN(CC(=O)Nc1c(F)cccc1F)C(=O)c1ccc(N2CCCCC2)c([N+](=O)[O-])c1	i	-4.64*	i	i	i
CCNC(=O)CC1SC(=Nc2ccc(C)c([N+](=O)[O-])c2)N(C)C1=O (stereo not drawn)	i	i	i	i	i
SMILES	RGS4 pot	MrgX1 antag	MrgX1 agonist	MrgX1 PAM	RGS4 inh
O=C(Nc1cccc(Cl)c1)Nc1csc([N+](=O)[O-])c1	i	i	i	i	i
C=CCSc1nc(N)c(C(=O)Nc2ccccc2)cc1C#N	i	i	i	i	i
O=C(/C(=C(\[O-])c1ccccc1)[n+]1ccc2ccccc2c1)c1ccc([N+](=O)[O-])cc1	i	-5.65*	i	i	i
CCOc1ccc(CCNC(=O)c2cccc(S(=O)(=O)N3CC(C)OC(C)C3)c2)cc1OCC (stereo not drawn)	i	-6.47*	i	i	i
CC(C)c1ccc(N2C=Nc3ccc(C(C)C)cc3C2)cc1	-7.53*	i	i	i	i
COc1cccc(N/C(N)=N/c2nc(CSc3ccccn3)cc(=O)[nH]2)c1	i	i	i	i	i
CCCn1c(SCC(=O)N2N=C3/C(=C/c4ccc(OC)cc4)CCCC3C2c2ccc(OC)cc2)n[nH]c1=O (stereo not drawn)	i	-5.14*	i	i	i
O=C(CCNS(=O)(=O)c1ccccc1)OCC(=O)c1ccc(Br)cc1	i	i	i	i	i
CCCCn1c(Cc2ccccc2)n[nH]c1=S	-7.4*	i	i	i	i
CCc1ccc2c(CN3CCc4ccccc43)cc(=O)oc2c1	i	i	37.5*	i	i
CCOC(=O)c1[nH]c2cc(OC)c(OC)cc2c1NC(=O)C(C)N1CCN(Cc2ccccc2)CC1 (stereo not drawn)	-8.65*	i	i	i	i
Cc1cccn2c(=O)c(/C=C(\C#N)S(=O)(=O)c3ccccc3)c(N3CCN(Cc4ccccc4)CC3)nc12	-7.22*	i	i	i	i
O=C(NCc1ccc(F)cc1)C(=O)NCC1CCCN1S(=O)(=O)c1ccccc1 (stereo not drawn)	i	i	i	i	i
COc1ccccc1CCC(=O)OCC(=O)Nc1cccc(S(=O)(=O)N2CCCCC2)c1	i	-4.74*	i	i	i
COc1ccc(-c2nnc(SCC(=O)NCc3cccs3)n2CC(C)C)cc1	i	i	i	i	i
COCCCn1c(Cc2csc(Nc3ccc(F)cc3)n2)nnc1SCC(N)=O	i	i	i	i	i
Cc1ccc(C(=O)N/N=C/C=C/c2ccccc2)o1	i	-7.01*	i	i	i
CCOC(=O)N1CCN(Cc2cc(=O)oc3ccc(Cl)cc23)CC1	i	i	i	i	i
Cc1cc(C)c(C(=O)C(C)OC(=O)C2=COCCO2)cc1C (stereo not drawn)	i	i	i	7.6*	i
O=C(N/N=C/c1ccc(F)cc1)c1cccc(NC(=O)c2ccc(F)cc2)c1	-7.33*	i	i	i	i
Cc1cc(C)nc(SCC(=O)c2ccc([N+](=O)[O-])cc2)n1	i	-6.08*	i	i	i
c1ccc(CN2CCC(N3CCN(Cc4ccc5c(c4)OCO5)CC3)CC2)cc1	i	i	i	i	i
CC(C)c1ccc(N(CC(=O)N2CCN(Cc3ccccc3)CC2)S(C)(=O)=O)cc1	i	i	i	i	i
Cc1ccccc1-c1nn(-c2ccc(F)cc2F)cc1CNC1CC1	i	i	i	i	i
CC1=N/C(=C/c2ccc([N+](=O)[O-])cc2)C(=O)N1c1ccc(Cl)cc1Cl	i	i	i	15.1*	i
Clc1ccc(CN2CCc3c([nH]c4ccccc34)C2)cc1Cl	i	-4.64*	i	i	i
Cc1ccc(Cl)cc1N1CCN(c2cccc[n+]2C)CC1	-7.35*	i	i	i	i

Screening results deposited in PubChem BioAssay by Johns Hopkins Ion Channel Center.
